Reference: ChEMBL document CHEMBL1149297 (J Med Chem, 2004)
Calls of active or inactive are those of the source. No cut-off for these calls is given here.

Assays:
[1] = target: Neuronal acetylcholine receptor; alpha4/beta2 (Homo sapiens) (UniProt P17787+P43681); assay: Displacement of [3H]epibatidine from alpha-4-beta-2 nAChR immobilized on liquid chromatographic stationary phases; assay type: protein-complex assay
[2] = target: T1, Neuronal acetylcholine receptor; alpha3/beta4 (Homo sapiens, UniProt P30926+P32297); assay: Agonist activity at alpha-3-beta-4 nAChR in KXalpha-3-beta-4R2 cells by rubidium efflux assay relative to nicotine; assay type: functional, cell-based; parameters: concentration or dose not given beside the values
T1 sequence (P30926 whole entry): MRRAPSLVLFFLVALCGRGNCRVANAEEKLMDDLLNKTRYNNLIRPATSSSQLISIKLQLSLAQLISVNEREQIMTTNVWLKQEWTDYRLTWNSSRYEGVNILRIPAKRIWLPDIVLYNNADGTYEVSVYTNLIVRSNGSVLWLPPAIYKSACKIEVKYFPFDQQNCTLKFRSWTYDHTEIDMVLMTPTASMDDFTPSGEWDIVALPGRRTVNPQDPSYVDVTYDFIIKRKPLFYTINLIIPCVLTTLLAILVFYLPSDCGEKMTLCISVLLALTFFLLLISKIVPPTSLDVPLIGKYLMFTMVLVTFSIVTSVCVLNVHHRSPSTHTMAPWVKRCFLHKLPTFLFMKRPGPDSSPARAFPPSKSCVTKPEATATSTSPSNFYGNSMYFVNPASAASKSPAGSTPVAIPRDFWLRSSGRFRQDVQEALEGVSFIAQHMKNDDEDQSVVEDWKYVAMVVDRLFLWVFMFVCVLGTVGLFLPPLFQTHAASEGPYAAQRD
T1 sequence (P32297 whole entry): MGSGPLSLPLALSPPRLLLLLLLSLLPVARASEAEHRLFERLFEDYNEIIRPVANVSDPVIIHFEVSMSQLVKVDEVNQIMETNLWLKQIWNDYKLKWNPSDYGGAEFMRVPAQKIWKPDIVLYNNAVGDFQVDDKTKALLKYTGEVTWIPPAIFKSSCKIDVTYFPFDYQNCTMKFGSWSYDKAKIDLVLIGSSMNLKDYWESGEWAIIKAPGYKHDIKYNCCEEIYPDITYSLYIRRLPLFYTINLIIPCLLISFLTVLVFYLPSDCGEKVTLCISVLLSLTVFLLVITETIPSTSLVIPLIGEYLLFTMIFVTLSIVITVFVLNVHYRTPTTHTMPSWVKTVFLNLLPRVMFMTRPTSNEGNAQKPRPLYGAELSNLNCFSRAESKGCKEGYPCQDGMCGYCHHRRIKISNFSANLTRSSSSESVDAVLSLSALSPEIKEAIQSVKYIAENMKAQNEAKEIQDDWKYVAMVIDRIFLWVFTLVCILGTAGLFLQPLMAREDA
In short: (§1)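 KXα3β4R2 cells (stably expressing α3β4 nAChR) grown in selection MEM with 10% FBS and geneticin, plated on poly(D-lysine) and grown 48 h at 37 °C to >90% confluence. Cells were loaded with 86Rb+ (2 μCi/well) for 4 h at 37 °C and washed three times in buffer A (Hepes/NaCl/KCl/MgSO4/CaCl2/glucose, pH 7.4). Compound in buffer A was applied for 2 min, and efflux was counted by liquid scintillation.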

[3] = target: T1, Neuronal acetylcholine receptor; alpha3/beta4; assay: Displacement of [3H]epibatidine from alpha-3-beta-4 nAChR immobilized on liquid chromatographic stationary phases; assay type: protein-complex assay
[4] = target: T1, Neuronal acetylcholine receptor; alpha3/beta4; assay: Agonist activity at alpha-3-beta-4 nAChR in KXalpha-3-beta-4R2 cells by rubidium efflux assay; assay type: functional, cell-based
In short: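 KXα3β4R2 cells stably expressing α3β4 nAChRs, grown in MEM/10% FBS with geneticin selection, plated on poly(D-lysine) and grown 48 h at 37 °C to >90% confluence. Loaded with 86Rb+ (2 μCi/well) 4 h at 37 °C, washed in Hepes-buffered saline pH 7.4, then exposed to compound for 2 min. Released 86Rb+ counted by liquid scintillation.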

[5] = target: T1, Neuronal acetylcholine receptor; alpha3/beta4; assay: Agonist activity at alpha3beta4 nAChR in KXalpha-3-beta-4R2 cells by rubidium efflux assay at 1 mM; assay type: functional, cell-based; in short: as §1

| Compound | Activity [1] [mL] | Activity [2] | Activity [3] [mL] | EC50 [4] [µM] | Activity [5] |
| --- | --- | --- | --- | --- | --- |
| CN1CCC[C@H]1c1cccnc1 | 0.26 | 100% | 0.16 | – | – |
| COC(=O)N1CC[C@@H]2C=Cc3cc(Cl)nc(Cl)c3[C@@H]21 | 0.28 | 100% | 0.28 | 20.8 | – |
| COC(=O)N1CC[C@@H]2C[C@@H](S(=O)(=O)c3ccccc3)c3cc(Cl)nc(Cl)c3[C@@H]21 | 0.13 | 10% | -0.12 | > 1000 | – |
| Clc1ccc(C2CC3CCC2N3)cn1 (configuration not stated) | – | inactive | – | – | – |
| c1cc2c(cn1)[C@@H]1NCCC[C@@H]1CC2 | – | 10% | – | > 1000 | Active |
| COC(=O)N1CC[C@@H]2CCc3ccncc3[C@@H]21 | 0.23 | – | 0.12 | – | – |
| COC(=O)N1CC[C@@H]2CCc3ccnc(Cl)c3[C@@H]21 | 0.18 | 10% | -0.32 | > 1000 | – |
| COC(=O)N1CC[C@@H]2C[C@@H](Sc3ccccc3)c3cc(Cl)nc(Cl)c3[C@@H]21 | 0.17 | 10% | -0.04 | > 1000 | inactive |
| COC(=O)N1CCC[C@@H]2C[C@@H](Sc3ccccc3)c3cc(Cl)nc(Cl)c3[C@@H]21 | – | 100% | – | 18.2 | – |
| Clc1cc2c(c(Cl)n1)[C@@H]1NCC[C@@H]1C[C@H]2Sc1ccccc1 | – | 35% | – | 26.4 | – |
| COC(=O)N1CCC[C@@H]2C=Cc3cc(Cl)nc(Cl)c3[C@@H]21 | – | 75% | – | 13.8 | – |
